Compounds with a hit are over-represented: about 3.7% of the library has one in this group of screens.
SR-BI HDL uptake = inhibitors of SR-BI mediated HDL lipid uptake, primary screen, ldlA[mSR-BI] cells, fluorescence, single point; Scavenger receptor class B member 1 (Mus musculus), Q61009; ldlA[mSR-BI] CHO cells, DiI-HDL uptake fluorescence, 3 h; inhibition, % at 12.5 µM; actives 0.96% (n = 320,000);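 active means mean replicate inhibition of at least 70% and a set share of replicates each scoring 70 or more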;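 further: 0% = median of neutral control wells and 100% = median of positive control wells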
AHR act = AHR activators, primary screen, cell-based, luminescence, luciferase reporter, human. activation, % at 5 µM. AHR-responsive luciferase reporter cells. actives 2.5% (n = 320,000). Aryl hydrocarbon receptor (Homo sapiens), P35869; in the data active means activation above about 47%;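 further: 0% = vehicle wells and 100% = reference agonist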
FXN GAA850 act = FXN promoter activators, primary screen, cell-based, luciferase luminescence, HEK293 lucGAA850. HEK293 lucGAA850 FXN promoter luciferase reporter, 24 h; percent of 10 µM SAHA response. activation, % at 6 µM. actives 0.56% (n = 360,000);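 active means activation above the average of all compounds screened plus 3 SD, cutoff fixed separately per campaign, cut at about 7.5% in these data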;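 further: 0% = DMSO wells and 100% = 10 µM SAHA wells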
SR-BI DiI-HDL act = activators of SR-BI mediated DiI-HDL uptake, primary screen, ldlA[mSR-BI] CHO cells, DiI fluorescence. activation, % at 12.5 µM. AID 504775, 2011. 3 h; 100 = double the neutral-control signal. actives 0.096% (n = 320,000);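 active means mean replicate activation of at least 60% and every replicate at or above 60%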;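 further: 0% = median plate neutral-control signal and 100% = twice that signal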
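System: CHO ldlA[mSR-BI] cells / Medium: HEPES-buffered (25 mM, pH 7.4) F12 plus 0.5% BSA / Probe or stimulus: labelled HDL, 10 µg/mL / Doses: single compound concentration, delivered by pin transfer / Schedule: 3 h, 37 °C / Measured by: DiI fluorescence, bottom read / Measure: cell-associated DiI fluorescence as measure of HDL uptake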
JMJD2C inh = inhibitors of GASC-1 histone demethylase, primary screen, biochemical, fluorescence, DELFIA europium | actives 0.069% (n = 330,000) | AID 2099, 2009 | GST-JMJD2C(1-420) H3K9me3 demethylation | inhibition, % at 2.35 µM;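 active means more than half of a compound's replicate wells show inhibition beyond 50%, single wells judged on their own value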;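 further: signal counts dimethyl H3K9 product captured on neutravidin plate; 0% = median of DMSO wells and 100% = 0.3 times that DMSO median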
Target sequence (Q9H3R0 1-420 limits assumed): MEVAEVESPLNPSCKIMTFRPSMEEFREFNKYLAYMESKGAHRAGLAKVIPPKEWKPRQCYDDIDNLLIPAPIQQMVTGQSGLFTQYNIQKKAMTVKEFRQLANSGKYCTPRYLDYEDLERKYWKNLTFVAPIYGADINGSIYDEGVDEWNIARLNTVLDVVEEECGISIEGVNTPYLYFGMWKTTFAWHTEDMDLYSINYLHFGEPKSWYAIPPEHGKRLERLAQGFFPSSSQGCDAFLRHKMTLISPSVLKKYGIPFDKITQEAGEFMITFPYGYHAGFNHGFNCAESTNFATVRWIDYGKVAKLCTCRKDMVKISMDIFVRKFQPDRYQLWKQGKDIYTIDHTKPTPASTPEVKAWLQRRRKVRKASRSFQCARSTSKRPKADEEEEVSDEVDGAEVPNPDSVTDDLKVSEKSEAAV
The depositor's hits bear a star; ? = inconclusive; / = not tested or not shown.

SMILES	SR-BI HDL uptake	AHR act	FXN GAA850 act	SR-BI DiI-HDL act	JMJD2C inh
Cn1c(=O)c(-c2ccccc2N)nc2ccccc21	8	41	2	-8	-27
COC(C)(C)[C@H](O)COc1c2ccoc2cc2oc(=O)ccc12	-1	57*	-1	1	-4
O=C(OCCN1CCCC1=O)c1cc(F)c(F)c(F)c1F	10	5	0	-10	-1
NCCCn1c(C(=O)c2cc(Cl)c(N)c(Cl)c2)c2ccc(C(F)(F)F)cc2[n+]1[O-]	-2	57*	-1	2	3
CCOc1ccc(NC(=O)/C(C#N)=C/c2ccc(N3CCCC3)c(C)c2)cc1	96*	0	0	-96	-3
CCC(C(=O)N1CCC(N2CCCCC2)CC1)n1nc(C)c2sc3ccccc3c2c1=O (configuration not stated)	-12	2	1	12	-3
CC(C)c1ccc(S(=O)(=O)N2CCN(C(=O)Cc3ccsc3)CC2)cc1	9	7	0	-9	35
O=C(NC(=S)Nc1cccc2cccnc12)c1cccs1	-3	70*	4	3	-8
FC(F)(F)c1cc(Cl)c2nc(-c3ccccc3)cn2c1	30	74*	5	-30	4
COCc1cc(C)nc2sc(C(=O)Nc3ccccc3Br)c(N)c12	79*	2	5	-79	-1
CN1CCCCc2c1nc1ccccc1c2N (tested in a mixture with another compound)	-9	26	-2	9	-12
CCOC(=O)c1sc2nc(N3CCOCC3)c3c(c2c1N)CCC3	74*	-19	3	-74	11
CCOc1ccc(C(=O)Nc2cccc(-c3cc4ccccc4oc3=O)c2)cc1[N+](=O)[O-]	80*	-8	-2	-80	-26
CC(O)Cn1c(N2CCCC2)nc2c1c(=O)[nH]c(=O)n2C (configuration not stated)	-6	0	2	6	-4
CC(C)N(Cc1nc(-c2ccc(Cl)cc2)no1)Cc1nccn1C	-4	24	0	4	-36
O=C(Nc1cccc(-n2cnnn2)c1)c1ccccc1Br	33	33	0	-33	7
Nc1nc(-c2ccc(Cl)cc2)nc(-c2ccc(Cl)cc2)n1	-1	70*	-1	1	7
CC(=O)c1cccc(N=Nc2c(-c3ccccc3)[nH]n(-c3ccccc3)c2=O)c1	100*	2	1	-100	59
CC(C)N(CC(O)COc1ccc(CC(N)=O)cc1)CC(O)COc1ccc(CC(N)=O)cc1 (configuration not stated)	-21	-1	1	21	6
O=C(Nc1ccc(Br)cc1)c1cccc(S(=O)(=O)Nc2ccccn2)c1	11	61*	-2	-11	4
O=C(CSc1nc2ccccc2c(=O)[nH]1)Nc1ccc([N+](=O)[O-])cc1	17	-2	-2	-17	0
Cc1cccc(C(=O)NNC(=O)CCCCC(=O)NNC(=O)c2cccc(C)c2)c1	14	1	-3	-14	-12
CC(C)c1ccc(/C=N/NC(=O)c2ccc(-n3cnnn3)cc2)cc1	84*	/	1	-84	/
Cc1ccc(NC(=O)c2ccc3nc[nH]c3c2)cc1C	-3	64*	3	3	-2
Cc1cccc(S(=O)(=O)NC(=O)C2(C)CCN2C(=O)Cc2ccccc2)c1 (configuration not stated)	/	/	0	/	/
SMILES	SR-BI HDL uptake	AHR act	FXN GAA850 act	SR-BI DiI-HDL act	JMJD2C inh
COc1ccc([C@@H]2[C@@H]3C(=O)N(C(C)(C)C)C(=O)[C@@H]3[C@]3(CC(C)C)C(=O)N(c4ccc(C(F)(F)F)cc4)C(=O)N23)cc1	15	2	2	-15	-6
Cc1ccc(COn2c(-c3ccc(Cl)cc3)nc3ccc([N+](=O)[O-])cc32)cc1	18	4	5	-18	14
O=C1c2cccc(OCc3ccc(F)cc3)c2CCN1Cc1ccccc1	25	8	1	-25	11
Cc1ccc2[nH]c3c(N4CCOCC4)ncnc3c2c1	-18	73*	0	18	1
C/C(=N/NC(=O)CSCc1ccc(Cl)cc1)c1cccc(NC(=O)c2ccccc2)c1	81*	2	3	-81	18
O=C(CSc1nc2ccccc2[nH]1)Nc1nc(-c2ccc(Br)cc2)cs1	28	48*	0	-28	3
O=S(=O)(Nc1ccncc1Cl)c1ccc2ccccc2c1	-7	5	4	7	-5
O=[N+]([O-])c1ccc(NC(c2ccccc2)c2ccc3cccnc3c2O)cc1 (configuration not stated)	80*	/	-11	-80	/
CC(C)(C)c1ccc(NC(=O)N2CCCN(c3c(Cl)cncc3Cl)CC2)cc1	0	0	1	0	1
CNC(=O)NNC(=O)c1csc(Cc2c(Cl)sc3ccc(Cl)cc23)n1	25	47*	1	-25	-2
O=C(CCN1C(=O)c2ccccc2C1=O)CN1CCOCC1	-13	2	3	13	64
CCCOc1cccc(C(=O)Nc2ccc(Br)cc2F)c1	-19	3	7	19	0
Cc1ccc(S(=O)(=O)N(C)CC(=O)N2CCN(Cc3ccccc3)CC2)cc1	-5	/	2	5	-5
COc1ccc(C(=O)NC(=S)NCc2cccnc2)cc1OC	9	39	-2	-9	27
CCOc1cc(-c2sc(Nc3ccc(CC)cc3)n[n+]2-c2ccccc2)ccc1OC	47	0	-1	-47	0
Cc1ccc(C2=NN=C(NC(=O)CSc3nnc4c5ccccc5n(C)c4n3)SC2)cc1	-32	77*	0	32	-9
C/C(=N\Nc1cc(Cl)nc(C)n1)c1ccc(Cl)c(Cl)c1	22	4	-1	-22	1
COc1cc(OC)cc(C(=O)Nc2nc(CC(=O)NCc3ccccc3OC)cs2)c1	70*	15	-3	-70	-15
Cc1cn(-c2cc(C(=O)Nc3ccc(C)c(NC(=O)C(=O)c4c[nH]c5ccccc45)c3)cc(C(F)(F)F)c2)cn1	68	13	-2	-68	?
CCOc1ccc(N2CC(C(=O)Nc3cc(C)on3)CC2=O)cc1 (configuration not stated)	-16	76*	1	16	1
Cc1occc1C(=O)NNC(=S)Nc1ccccc1	-17	-4	4	17	-4
Cc1ccccc1C(=O)NC(CC(C)C)C(=O)NCC(C)(C)N1CCOCC1 (configuration not stated)	-2	1	0	2	-5
Nc1nc(NCc2ccccc2)nc(Nc2cccc(F)c2)c1[N+](=O)[O-]	4	35	1	-4	12
Cc1ccc(/C=C2/N=C(c3ccccc3)NNC2=O)cc1	/	37	1	/	-1
C=CCN=c1scc(-c2ccccc2)n1/N=C/c1ccccn1	23	35	-5	-23	-4
O=[N+]([O-])c1ccccc1COc1ccc(Cl)c2cccnc12	58	72*	5	-58	-5
O=c1c2oc3ccccc3c2[nH]c(=S)n1-c1ccc(F)cc1	-18	57*	1	18	-7
